# PG9 Ab binder = PG9 antibody binding by small molecule; inhibition, % at 6.7 µM; TR-FRET gp120-PG9 antibody binding; hit rate 0.43% among 360,000; in the data active = inhibition above about 8.5%
# NR2E3 ag-1 = human photoreceptor-specific nuclear receptor agonism; AID 602229; CHO-S Gal4-NCOR/VP16-NR2E3 two-hybrid, luciferase; hit rate 0.35% among 360,000; inhibition of corepressor binding, % at 3.98 µM; Q9Y5X4;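 active = inhibition above the mean of all tested compounds plus 3 SD, cut at about 70% in these data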;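 note: 0% = DMSO with NR2E3 transfected cells and 100% = cells lacking NR2E3 construct; higher means lower luciferase signal from less NR2E3 corepressor binding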
# Rev-erbA mod = modulators of human Rev-erb alpha DNA binding; Rev-erbα–FITC-DNA binding, fluorescence polarization, 90 min; activity, % at 10 µM; hit rate 0.79% among 370,000;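 active = activity above about 14%, limit read from the data; passing the limit was not always enough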;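 note: 0% = DMSO wells with 35 nM protein and 100% = DMSO wells with 750 nM protein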
# Target sequence (P20393 whole entry, looked up): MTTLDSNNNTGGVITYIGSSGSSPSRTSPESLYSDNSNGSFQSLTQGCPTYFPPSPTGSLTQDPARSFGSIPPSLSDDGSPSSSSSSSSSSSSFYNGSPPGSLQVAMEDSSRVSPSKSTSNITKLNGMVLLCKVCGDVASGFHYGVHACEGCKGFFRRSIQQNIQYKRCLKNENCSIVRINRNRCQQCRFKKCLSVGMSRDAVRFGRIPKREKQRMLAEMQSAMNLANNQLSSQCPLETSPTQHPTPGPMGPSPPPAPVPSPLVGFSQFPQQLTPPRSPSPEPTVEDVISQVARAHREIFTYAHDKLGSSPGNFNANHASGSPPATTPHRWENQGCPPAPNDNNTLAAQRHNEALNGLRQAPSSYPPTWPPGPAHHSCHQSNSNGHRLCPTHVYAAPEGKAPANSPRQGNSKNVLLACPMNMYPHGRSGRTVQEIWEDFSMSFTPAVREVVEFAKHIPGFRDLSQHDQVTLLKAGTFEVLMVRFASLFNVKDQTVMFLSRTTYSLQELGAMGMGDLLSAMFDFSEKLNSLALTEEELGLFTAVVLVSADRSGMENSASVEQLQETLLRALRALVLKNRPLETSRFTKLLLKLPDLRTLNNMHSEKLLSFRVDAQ
# NR2E3 ag-2 = NR2E3 (human) agonism | Q9Y5X4 | GST-NR2E3/biotin-RetCOR TR-FRET, 1536-well | inhibition of corepressor binding, % at 4.78 µM | hit rate 0.12% among 320,000 | AID 2300;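 active = percent inhibition above the cutoff of mean plus 3 SD of all tested compounds, set per screening campaign, cut at about 20% in these data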;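 note: 0% = DMSO wells and 100% = biotin wells as full block of FRET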
#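 System: GST-NR2E3 and biotin-RetCOR proteins; probe or stimulus: 7 nM biotin-RetCOR; doses: compound at 4.8 µM, single dose; schedule: Compound–protein incubation for 5 h at 4 °C; detection: time-resolved FRET; read-out: percent inhibition; controls: biotin wells as high control, 0.6% DMSO wells as low control; format: 1536-well plates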
# Neddyl block = inhibitors of human cullin neddylation | P61081+Q13564 | TR-FRET cullin neddylation, biochemical | calls only at 25 µM | hit rate 0.58% among 360,000 | AID 651699; in the data active = inhibition above about 36%
# Rev-erbA confirm = confirmation of modulators of human Rev-erb alpha DNA binding | Rev-erb alpha FITC-DNA binding, fluorescence polarization, 90 min | activation, % at 25 µM | AID 1259319 | shares compounds with Rev-erbA mod | hit rate 61% among 3,000;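 active = activation at or above a set limit, or at least 3 SD above the negative control mean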;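 note: 0% = 35 nM protein with DMSO and 100% = 750 nM protein high control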
# RORg DNA counter = affects RORgamma DNA binding in a Rev-erb alpha counter-screen. purified RORgamma protein-FITC-DNA binding, fluorescence polarization. shares compounds with Rev-erbA mod. hit rate 8% among 910. AID 1259320. IC50, µM;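 active = Compounds whose fitted half-maximal concentration for disrupting protein-DNA binding is below 10 micromolar; the record names Rev-erb in its text, so the target is in doubt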
# * hit, by the source's call; i = inactive; nt = no result shown; ! = not active in a repeat. Most compounds without a hit are left out; they make up all but 2% or so of the library.
SMILES,PG9 Ab binder,NR2E3 ag-1,Rev-erbA mod,NR2E3 ag-2,Neddyl block,Rev-erbA confirm,others
Cc1cc(C)cc(NC(=O)Nc2ccc(-n3ccc(C(F)(F)F)n3)cc2)c1,1,0,-2,-3,i,nt,
CCCCN(Cc1ccccc1)S(=O)(=O)c1ccc2c(c1)n(C)c(=O)c(=O)n2C,-1,13,45*,1,i,10,
O=C(Nc1cccnc1Cl)c1cc(-c2ccc(Br)cc2)on1,3,7,23*,2,i,-4,
COc1ccc(NC(=O)N2c3ccccc3C(C)=CC2(C)C)cc1,2,-13,-1,-2,i,nt,
CC(C)C(=O)N1CC[C@H]2[C@H](CCCN2Cc2ccc(F)cc2)C1,nt,nt,-2,nt,nt,nt,
O=C(NCC(c1ccco1)N1CCCCC1)c1ccc(COc2ccc(Cl)cc2)cc1 (stereo not given),0,5,-5,nt,i,nt,
Cc1cc(C)c2nc(SCC(=O)NCC3CCCO3)c(C#N)cc2c1 (stereo not given),-1,-6,60*,-2,i,42*,RORg DNA counter=>40
Cc1ccc2nc(-c3cccc(Br)c3)c(Cc3ccsc3)n2c1,-1,nt,-3,nt,nt,nt,
CC(=O)c1ccc(-c2cc(C(C)=O)c3n(c2=O)CCC3)cc1,nt,nt,0,nt,nt,nt,
COc1ccc(C2C(C(=O)Nc3c(C)cccc3C)CCC(=O)N2c2ccc(OC)cc2)cc1 (stereo not given),nt,nt,-2,nt,nt,nt,
N#Cc1cc2cc3c(cc2nc1SCC(=O)OC1CCCCC1)OCO3,1,-17,79*,1,i,38*,
Cc1ccc(C)c(NC(=O)CN(C)C(=O)c2ccc(-c3cccc(C(F)(F)F)c3)o2)c1,6,4,22*,-1,i,23*,
CCc1cc2cccc(C)c2nc1SCC(=O)Nc1nonc1C,2,-12,-2,2,i,nt,
CCCCCNC(=O)c1ccc2c(=O)n(CCCOCC)c(=S)[nH]c2c1,-2,-2,1,2,i,nt,
COc1ccc(C)c2sc(=NC(=O)C(C)C)n(C)c12,1,9,158*,3,i,11*,
O=C(Nc1cc(S(=O)(=O)N2CCOCC2)ccc1N1CCCCC1)c1cc(-c2ccccn2)nc2ccccc12,-1,17,25*,0,i,2,
O=C(COc1ncnc2c(Cl)cc(Cl)cc12)NC1CCCCCC1,-1,-17,30*,-4,i,32*,RORg DNA counter=1.3*
COc1cccc(CNC(=O)[C@H]2CCCN2C(=O)[C@H]2CCCN2C(=O)c2cccc3ccccc23)c1,-2,nt,9,nt,nt,nt,
COc1cc(C(=O)NCc2cccnc2)ccc1OCC(=O)Nc1cccc(C(F)(F)F)c1,0,8,18*,5,i,7,
COc1ccc(C(=O)Nc2nc3cc4c(cc3s2)OCO4)c(OC)c1,6,-138,19*,-60,nt,11*,
COc1ccc(Cn2c(-c3ccccc3C)nc3c(c(=O)c4ccccc4n3C)c2=O)cc1,2,-5,45*,5,i,2,
CCOCCN1CCN(C2c3ccccc3CSc3ccccc32)CC1 (stereo not given),-2,13,1,1,i,nt,
Cn1c(=O)c(Nc2ccc(O)cc2)c2c3c(cccc31)C(=O)c1ccccc1-2,-1,21,175*,1,i,157*,RORg DNA counter=>40
Cc1nn(C)cc1NC(=O)C[C@H]1CC[C@H]2[C@@H](COc3ccc(NC(=O)Nc4ccccc4)cc3C(=O)N2C)O1,nt,nt,42*,nt,nt,21*,
CN(C)c1ccc(N=Nc2ccccc2C(=O)OCC(=O)N(C)c2ccccc2)cc1,-2,-31,22*,0,i,23*,
SMILES,PG9 Ab binder,NR2E3 ag-1,Rev-erbA mod,NR2E3 ag-2,Neddyl block,Rev-erbA confirm,others
CCCCc1oc2ccc(NS(C)(=O)=O)cc2c1C(=O)c1ccc(OCCCN(CCCC)CCCC)cc1,nt,nt,-7,nt,nt,nt,
CCn1c(C)c(C2=CCN(S(=O)(=O)c3ccccc3)CC2)c2ccccc21,1,-16,28*,1,i,26*,
CN(C)CCCN1C(=O)c2cccc3c(Br)ccc(c23)C1=O,1,-32,0,6,i,nt,
CC(C)n1cc2c(N)ncnc2n1,1,-25,0,nt,i,nt,
COc1ccc(-n2cc(CNCC3CCOCC3)c(-c3cccc(F)c3)n2)cc1,0,8,-5,1,nt,nt,
CCN(CC)c1ccc(/C=c2\sc3nnc(-c4ccccc4Cl)n3c2=O)cc1,-2,0,19*,1,i,14,
COc1ccc(NC(=O)c2cc(-c3ccco3)on2)c(OC)c1,-1,-43,-7,-4,i,nt,
Cc1ccc(C(=O)OCC(=O)c2c[nH]c3ccccc23)cc1,1,-38,-4,0,i,nt,
O=c1[nH]nc(Cc2ccc(-c3ccccc3Cl)o2)c2ccccc12,0,-38,34*,-1,i,17*,
Cn1c(=O)cc(OCCCC(=O)Nc2cccc(Cl)c2)c2ccccc21,0,-8,7,nt,i,nt,
NC(=S)N=Nc1c(O)n(CCCl)c2ccccc12,-4,2,10,4,i,nt,
Cc1cc2cc3c(=O)[nH]c(=O)[nH]c3nc2cc1C,0,nt,33*,2,nt,41*,RORg DNA counter=>40
COc1ccc(CC(=O)Nc2ccc(-c3noc(-c4ccccc4OC)n3)cc2)cc1,7,-80,36*,-2,i,55*,RORg DNA counter=i
CCN1C(=O)CSC1=NC12CC3CC(CC(C3)C1)C2,0,-12,49*,2,i,58*,RORg DNA counter=>40
C/C(=N/NC(=O)CSc1nnc(-c2ccccc2)n1-c1ccc(Cl)cc1)c1cccc(O)c1,nt,nt,-4,nt,nt,nt,
COc1ccc(C(=O)Nc2nc(-c3ccccc3)c(C(C)=O)s2)c(OC)c1,2,-36,25*,-2,i,15,
CC1=C(C(=O)N(C)C)CC(CC(=O)NC(c2ccccc2)c2ccccc2)C(=O)N1CCCN1CCCC1=O (stereo not given),0,0,5,nt,i,nt,
CCOc1ccc(-c2nc(S(=O)(=O)c3ccccc3)c(NC)o2)cc1,-2,-20,47*,1,i,12,
Cc1cc(C(=O)COC(=O)C2=COCCO2)c(C)n1-c1ccccc1,0,1,0,nt,i,nt,
CCSc1nnc(-c2ccc(Cl)cc2)c2ccccc12,1,-4,239*,3,i,289*,RORg DNA counter=>40
COc1cc(C(=O)Nc2ccc(Oc3ncnc4sc(-c5ccccc5)cc34)cc2)cc(OC)c1OC,7,-8,30*,0,i,-9,

# From PubChem
